Experimental data published in ChEMBL document CHEMBL3046448, “Design and syntheses of novel phthalazin-1(2H)-one derivatives as acetohydroxyacid synthase inhibitors” (J Agric Food Chem, 2006).

What was measured:
Setaria viridis [1] = assay: Herbicidal activity against Setaria viridis (green foxtail) assessed as growth inhibition at 150 g ai/ha applied as post-emergence treatment under green house conditions measured 15 days post compound treatment; type: functional; conditions: 360 h, read-out: GI
Method in brief: (§1)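 Monocot weeds grown in pots in a greenhouse and sprayed post-emergence at the one-leaf stage. Clay soil: pH 6.5, 1.6% organic matter, 37.3% clay, CEC 12.1 cmol/kg. Formulation: 100 g/L emulsified concentrate (DMF, TW-80) diluted with water to 150 g ai/ha. Untreated and DMF controls included. Growth inhibition scored visually after 15 days: ++ >80%, + 50-80%, − <50%.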

Amaranthus retroflexus [2] = assay: Herbicidal activity against Amaranthus retroflexus assessed as growth inhibition at 150 g ai/ha applied as pre-emergence treatment 24 hr after weeds seeds sowing under green house conditions measured 15 days post compound treatment; type: functional; conditions: read-out: GI
Method in brief: (§2)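 Pre-emergence spray applied 24 h after sowing weeds in pots in a greenhouse. Clay soil: pH 6.5, 1.6% organic matter, 37.3% clay, CEC 12.1 cmol/kg. Formulation: 100 g/L emulsified concentrate (DMF solvent, TW-80 emulsifier) diluted with water to 150 g ai/ha. Untreated and DMF-treated controls. Growth inhibition judged visually at 15 days: ++ >80%, + 50-80%, − <50%.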

Echinochloa crus-galli [3] = assay: Herbicidal activity against Echinochloa crus-galli (barnyard grass) assessed as growth inhibition at 150 g ai/ha applied as post-emergence treatment under green house conditions measured 15 days post compound treatment; type: functional; conditions: 360 h, read-out: GI; method in brief: as §1
Echinochloa crus-galli [4] = assay: Herbicidal activity against Echinochloa crus-galli (barnyard grass) assessed as growth inhibition at 150 g ai/ha applied as pre-emergence treatment 24 hr after weeds seeds sowing under green house conditions measured 15 days post compound treatment; type: functional; conditions: read-out: GI; method in brief: as §2
Amaranthus retroflexus [5] = assay: Herbicidal activity against Amaranthus retroflexus assessed as growth inhibition at 150 g ai/ha applied as post-emergence treatment under green house conditions measured 15 days post compound treatment; type: functional; conditions: 360 h, read-out: GI
Method in brief: (§3)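 Post-emergence spray on pot-grown dicot weeds at the two-leaf stage in a greenhouse. Clay soil: pH 6.5, 1.6% organic matter, 37.3% clay, CEC 12.1 cmol/kg. Formulation: 100 g/L DMF/TW-80 emulsified concentrate, water-diluted to 150 g ai/ha. Untreated and DMF solvent controls. Visual inhibition rating at 15 days: ++ >80%, + 50-80%, − <50%.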

Setaria viridis [6] = assay: Herbicidal activity against Setaria viridis (green foxtail) assessed as growth inhibition at 150 g ai/ha applied as pre-emergence treatment 24 hr after weeds seeds sowing under green house conditions measured 15 days post compound treatment; type: functional; conditions: read-out: GI; method in brief: as §2
Chenopodium album [7] = assay: Herbicidal activity against Chenopodium album assessed as growth inhibition at 150 g ai/ha applied as pre-emergence treatment 24 hr after weeds seeds sowing under green house conditions measured 15 days post compound treatment; type: functional; conditions: read-out: GI; method in brief: as §2
[8] = biological target: T1, Acetolactate synthase, chloroplastic (Arabidopsis thaliana, UniProt P17597); assay: Inhibition of wild type Arabidopsis thaliana acetohydroxyacid synthase
T1 sequence (P17597 whole entry): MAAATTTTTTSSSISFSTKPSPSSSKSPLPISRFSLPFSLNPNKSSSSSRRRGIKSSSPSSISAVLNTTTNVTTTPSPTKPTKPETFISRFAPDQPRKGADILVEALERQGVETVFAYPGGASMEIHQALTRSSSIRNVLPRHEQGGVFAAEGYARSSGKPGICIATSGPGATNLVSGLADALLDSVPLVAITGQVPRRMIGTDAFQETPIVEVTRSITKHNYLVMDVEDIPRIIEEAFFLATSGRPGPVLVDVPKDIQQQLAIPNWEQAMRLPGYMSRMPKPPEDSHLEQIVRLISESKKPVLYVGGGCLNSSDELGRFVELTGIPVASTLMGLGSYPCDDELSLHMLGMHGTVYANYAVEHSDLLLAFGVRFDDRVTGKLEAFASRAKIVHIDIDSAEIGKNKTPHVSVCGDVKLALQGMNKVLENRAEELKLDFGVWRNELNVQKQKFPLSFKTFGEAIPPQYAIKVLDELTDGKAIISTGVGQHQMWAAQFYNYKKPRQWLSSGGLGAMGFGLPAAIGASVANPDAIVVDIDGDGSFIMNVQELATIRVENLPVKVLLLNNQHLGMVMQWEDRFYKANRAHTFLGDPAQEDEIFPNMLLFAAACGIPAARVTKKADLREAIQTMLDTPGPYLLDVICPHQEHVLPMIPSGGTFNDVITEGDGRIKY

Digitaria sanguinalis [9] = assay: Herbicidal activity against Digitaria sanguinalis (hairy crabgrass) assessed as growth inhibition at 150 g ai/ha applied as post-emergence treatment under green house conditions measured 15 days post compound treatment; type: functional; conditions: 360 h, read-out: GI; method in brief: as §1
Brassica juncea [10] = assay: Herbicidal activity against Brassica juncea assessed as growth inhibition at 150 g ai/ha applied as post-emergence treatment under green house conditions measured 15 days post compound treatment; type: functional; conditions: 360 h, read-out: GI; method in brief: as §3
Chenopodium album [11] = assay: Herbicidal activity against Chenopodium album assessed as growth inhibition at 150 g ai/ha applied as post-emergence treatment under green house conditions measured 15 days post compound treatment; type: functional; conditions: 360 h, read-out: GI; method in brief: as §3
Brassica juncea [12] = assay: Herbicidal activity against Brassica juncea assessed as growth inhibition at 150 g ai/ha applied as pre-emergence treatment 24 hr after weeds seeds sowing under green house conditions measured 15 days post compound treatment; type: functional; conditions: read-out: GI; method in brief: as §2
Digitaria sanguinalis [13] = assay: Herbicidal activity against Digitaria sanguinalis (hairy crabgrass) assessed as growth inhibition at 150 g ai/ha applied as pre-emergence treatment 24 hr after weeds seeds sowing under green house conditions measured 15 days post compound treatment; type: functional; conditions: read-out: GI; method in brief: as §2

Ki [8]	SMILES	inhibition of growth at 150 g/ha (Setaria viridis [1])	inhibition of growth at 150 g/ha (Amaranthus retroflexus [2])	inhibition of growth at 150 g/ha (Echinochloa crus-galli [3])	inhibition of growth at 150 g/ha (Echinochloa crus-galli [4])	inhibition of growth at 150 g/ha (Amaranthus retroflexus [5])	inhibition of growth at 150 g/ha (Setaria viridis [6])	inhibition of growth at 150 g/ha (Chenopodium album [7])	inhibition of growth at 150 g/ha (Digitaria sanguinalis [9])	inhibition of growth at 150 g/ha (Brassica juncea [10])	inhibition of growth at 150 g/ha (Chenopodium album [11])	inhibition of growth at 150 g/ha (Brassica juncea [12])	inhibition of growth at 150 g/ha (Digitaria sanguinalis [13])
210 µM	COc1cc(OC)nc(Oc2cccc3c(C)nn(Cc4ccccc4Cl)c(=O)c23)n1	< 50%	< 50%	< 50%	< 50%	< 50%	< 50%	< 50%	< 50%	< 50%	< 50%	< 50%	< 50%
822 µM	COc1cc(OC)nc(Oc2cccc3c(C)nn(Cc4ccccc4)c(=O)c23)n1	< 50%	< 50%	< 50%	< 50%	< 50%	< 50%	< 50%	< 50%	< 50%	< 50%	< 50%	< 50%
1560 µM	COc1cc(OC)nc(Oc2cccc3c(C)nn(CC(=O)OC(C)(C)C)c(=O)c23)n1	< 50%	< 50%	< 50%	< 50%	< 50%	< 50%	< 50%	< 50%	< 50%	< 50%	< 50%	< 50%
1660 µM	CCCn1nc(C)c2cccc(Oc3nc(OC)cc(OC)n3)c2c1=O	50%	< 50%	50%	< 50%	> 80%	< 50%	< 50%	50%	50%	50%	< 50%	< 50%
778 µM	COc1cc(OC)nc(Oc2cccc3c(C)nn(CC4OCCO4)c(=O)c23)n1	> 80%	< 50%	50%	< 50%	> 80%	< 50%	< 50%	50%	50%	50%	< 50%	< 50%
637 µM	COc1cc(OC)nc(Oc2cccc3c(C)nn(Cc4ccc(C)cc4)c(=O)c23)n1	< 50%	< 50%	< 50%	< 50%	< 50%	< 50%	< 50%	< 50%	< 50%	< 50%	< 50%	< 50%
1040 µM	COc1cc(OC)nc(Oc2cccc3c(C)nn(Cc4ccc(F)cc4F)c(=O)c23)n1	50%	< 50%	50%	< 50%	> 80%	< 50%	< 50%	< 50%	50%	< 50%	< 50%	< 50%
310 µM	COc1cc(OC)nc(Oc2cccc3c(C)nn(Cc4ccc(Br)cc4)c(=O)c23)n1	< 50%	< 50%	< 50%	< 50%	< 50%	< 50%	< 50%	< 50%	< 50%	< 50%	< 50%	< 50%
441 µM	CCCCn1nc(C)c2cccc(Oc3nc(OC)cc(OC)n3)c2c1=O	50%	< 50%	50%	< 50%	> 80%	< 50%	< 50%	< 50%	50%	> 80%	< 50%	< 50%
216 µM	COc1cc(OC)nc(Oc2cccc3c(C)nn(Cc4cccc(Cl)c4)c(=O)c23)n1	< 50%	< 50%	50%	< 50%	> 80%	< 50%	< 50%	< 50%	50%	50%	< 50%	< 50%
1680 µM	CCn1nc(C)c2cccc(Oc3nc(OC)cc(OC)n3)c2c1=O	> 80%	< 50%	> 80%	< 50%	> 80%	< 50%	< 50%	> 80%	< 50%	50%	< 50%	< 50%
310 µM	COc1cc(OC)nc(Oc2cccc3c(C)nn(Cc4cc(C)ccc4[N+](=O)[O-])c(=O)c23)n1	50%	< 50%	50%	< 50%	> 80%	< 50%	< 50%	< 50%	50%	50%	< 50%	< 50%

SMILES	Ki [8]	inhibition of growth at 150 g/ha (Setaria viridis [1])	inhibition of growth at 150 g/ha (Amaranthus retroflexus [2])	inhibition of growth at 150 g/ha (Echinochloa crus-galli [3])	inhibition of growth at 150 g/ha (Echinochloa crus-galli [4])	inhibition of growth at 150 g/ha (Amaranthus retroflexus [5])	inhibition of growth at 150 g/ha (Setaria viridis [6])	inhibition of growth at 150 g/ha (Chenopodium album [7])	inhibition of growth at 150 g/ha (Digitaria sanguinalis [9])	inhibition of growth at 150 g/ha (Brassica juncea [10])	inhibition of growth at 150 g/ha (Chenopodium album [11])	inhibition of growth at 150 g/ha (Brassica juncea [12])	inhibition of growth at 150 g/ha (Digitaria sanguinalis [13])
CO/N=C(/C)c1cccc(Oc2nc(OC)cc(OC)n2)c1C(=O)OC [PYRIMINOBAC-METHYL]	49 µM		< 50%	> 80%	< 50%	> 80%	< 50%	< 50%	> 80%		> 80%	< 50%	< 50%
